L major viab = inhibitors of Leishmania major promastigote growth; Leishmania major promastigotes, resazurin fluorescence viability; inhibition, % at 10 µM; 200,000 compounds, 9% hits; in the data active = inhibition above about 50%;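 note: promastigotes grown with compound for 44 hours at 28 °C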
Rad51 HR inh = blocks human Rad51 in homologous recombination; Q06609; hRad51 DNA strand exchange, fluorescence dequenching; inhibition, % at 10 µM; 200,000 compounds, 0.085% hits;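 active = inhibition above 40% at the single screening dose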;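 note: 0% = DMSO control wells and 100% = blanks with heterologous ssDNA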
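Assay system: Human Rad51 nucleoprotein filaments preassembled on unlabelled ssDNA | Reagent: Donor/quencher-labelled 47-bp dsDNA substrate | Doses: One concentration, 10 µM final | Times: 37 °C 15-min filament assembly, 30-min compound preincubation, 15-min exchange | Technique: Fluorescein emission 520 nm, excitation 485 nm | Benchmarks: Plate control and blank wells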
WT yeast gro inh = growth inhibition of WT yeast, mitochondrial fusion screen | mitochondrial fusion phenotypic screen, WT strain | inhibition, % at 10 µM | 190,000 compounds, 2.1% hits | AID 1362; in the data active = inhibition above about 58%; tested in S. cerevisiae
Calpain2 inh = calpain II (pig) inhibition; AID 1236; purified calpain II, fluorogenic peptide substrate, 30 min; 220,000 compounds, 0.37% hits; inhibition, % at 16 µM;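 active = inhibition above about 50%, limit read from the data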
PMI act = increases human mannose-6-phosphate isomerase activity. P34949. purified human PMI, coupled resazurin fluorescence, 20 min; stronger effect = higher value; 1 = vehicle control, 0 substrate-free wells. activation factor at 20 µM. 190,000 compounds, 0.005% hits. AID 1214;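 active = activation factor of 2 or more at 20 µM, relative to plate controls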
Target sequence (P34949 whole entry, looked up): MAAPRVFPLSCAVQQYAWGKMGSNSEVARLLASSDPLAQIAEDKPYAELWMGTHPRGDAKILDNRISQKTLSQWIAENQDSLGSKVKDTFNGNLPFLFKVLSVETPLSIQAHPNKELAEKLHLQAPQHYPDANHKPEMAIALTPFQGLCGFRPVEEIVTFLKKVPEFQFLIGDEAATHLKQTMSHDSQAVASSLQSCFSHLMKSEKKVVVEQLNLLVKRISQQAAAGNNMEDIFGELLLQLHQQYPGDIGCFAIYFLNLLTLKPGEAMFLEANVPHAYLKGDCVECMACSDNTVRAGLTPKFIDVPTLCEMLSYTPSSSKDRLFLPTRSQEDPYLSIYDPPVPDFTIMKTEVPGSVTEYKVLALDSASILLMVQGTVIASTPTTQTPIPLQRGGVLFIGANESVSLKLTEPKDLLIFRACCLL
PMI act hi M6P = increases human PMI activity with near-saturating mannose 6-phosphate; AID 1216; coupled PMI enzyme assay, resazurin fluorescence, 20 min; stronger effect = higher value; 1 = untreated enzyme, 0 = substrate-free blank; activation factor at 20 µM; 190,000 compounds, 0.34% hits; P34949;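 active = activation factor of 2 or more at 20 µM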
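Test system: human PMI in coupled enzyme assay; Input: PMI at 15 ng/mL final; Medium: HEPES buffer, pH 7.4; Schedule: 20 min incubation at room temperature; Technique: resorufin fluorescence at Ex 544/Em 590 nm; Compound: 20 µM single dose; Probe or stimulus: Near-saturating mannose-6-phosphate, 1.0 mM.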
* hit, by the source's call. Hits are enriched below; roughly 9.8% of the tested compounds scored in any of these assays.

What do the screens show for `COc1ccc2[nH]cc(C(=O)CN3CCN(C/C=C/c4ccccc4)CC3)c2c1`?
L major viab: 98*; Rad51 HR inh: -3; WT yeast gro inh: -11; Calpain2 inh: -26; PMI act: 1; PMI act hi M6P: 1

Results for CCN1C(=O)CCC(C(=O)O)C1c1ccc(OC)cc1 (centres undefined) ?
Rad51 HR inh: -14; Calpain2 inh: 17

How did COC(=O)c1ccccc1Sc1ncnc2onc(C)c12 do in these assays?
L major viab: 57*; Rad51 HR inh: 5; WT yeast gro inh: 27; Calpain2 inh: -8; PMI act: 1; PMI act hi M6P: 1

Results for CS(=O)(=O)N1CCN(c2ncnc3c2cnn3-c2ccccc2)CC1 ?
L major viab: -7; Rad51 HR inh: -10; WT yeast gro inh: -19; Calpain2 inh: -13; PMI act: 1.1; PMI act hi M6P: 1.1

What do the screens show for `Cc1ccc(C)c(S(=O)(=O)Nc2ccc3sc(C)nc3c2)c1`?
L major viab: 95*; Rad51 HR inh: 3; WT yeast gro inh: 23; Calpain2 inh: -10; PMI act: 1.1; PMI act hi M6P: 1

How did COc1ccc(-c2cc3nc(-c4ccccc4)cc(N4CCC(O)CC4)n3n2)cc1 do in these assays?
L major viab: 38; Rad51 HR inh: 1; WT yeast gro inh: 62*; Calpain2 inh: inactive; PMI act: 0.8; PMI act hi M6P: 0.8

What do the screens show for `Cc1ccc(C)c(N(C(=O)CCC(=O)Nc2cc(C)on2)C(C(=O)NC2CCCC2)c2ccco2)c1` (centres undefined)?
L major viab: 90*; Rad51 HR inh: 3; WT yeast gro inh: 9; Calpain2 inh: -22; PMI act: 1.1; PMI act hi M6P: 1.1

Results for CCCCNc1nc(N(C)c2ccccc2)nc(-n2ccnc2)n1 ?
L major viab: 98*; Rad51 HR inh: -36; WT yeast gro inh: 50; Calpain2 inh: 24; PMI act: 0.8; PMI act hi M6P: 0.8

How did O=C(NCc1cn(-c2ccccc2)nc1-c1ccccc1)c1cccc([N+](=O)[O-])c1 do in these assays?
L major viab: 25; Rad51 HR inh: 17; WT yeast gro inh: 20; Calpain2 inh: 14; PMI act: 0.9; PMI act hi M6P: 1

How did Cc1ccc(/C(N)=N/OC(=O)Cc2ccccc2)cc1 do in these assays?
L major viab: -9; WT yeast gro inh: 7; Calpain2 inh: 5; PMI act: 1; PMI act hi M6P: 1.1

What do the screens show for `CCOC(=O)c1c(C)[nH]c(C2=NNC(=Nc3ccccc3)SC2)c1C`?
L major viab: -10; Rad51 HR inh: -2; WT yeast gro inh: 65*; Calpain2 inh: -33; PMI act: 0.9; PMI act hi M6P: 1

Results for COCCNS(=O)(=O)c1cc(C(=O)O)ccc1OC ?
L major viab: -18; Rad51 HR inh: -22; WT yeast gro inh: -15; Calpain2 inh: -33; PMI act: 1.3; PMI act hi M6P: 1.1

What do the screens show for `Cc1ccc(O)c(-c2cc3ccccc3[nH]2)c1`?
L major viab: 59*; Rad51 HR inh: -2; WT yeast gro inh: 18; Calpain2 inh: inactive; PMI act: 0.7; PMI act hi M6P: 0.7

Results for Fc1cccc(NC(=S)NCCCN2CCOCC2)c1 ?
L major viab: 72*; Rad51 HR inh: -1; WT yeast gro inh: -1; Calpain2 inh: -12; PMI act: 1.1; PMI act hi M6P: 1.1

Results for O=C(CSc1nnc(CNc2ccc(F)cc2)o1)c1ccccc1 ?
L major viab: -3; Rad51 HR inh: 5; WT yeast gro inh: -1; Calpain2 inh: 10

How did Cc1nnc(SCC(=O)NC2CCS(=O)(=O)C2)n1Cc1ccccc1 (centres undefined) do in these assays?
L major viab: 4; Rad51 HR inh: -3; WT yeast gro inh: -7; Calpain2 inh: -17; PMI act: 1.1; PMI act hi M6P: 1.1

What do the screens show for `CCn1c(SCC(=O)c2cc(C)n(-c3ccc(C(=O)OC)cc3)c2C)nnc1-c1cccnc1`?
L major viab: 71*; Rad51 HR inh: -1; WT yeast gro inh: -21; Calpain2 inh: 10; PMI act: 0.9; PMI act hi M6P: 1

How did O=C(Oc1cccnc1)c1ccc(Cl)c(Cl)c1 do in these assays?
L major viab: -3; WT yeast gro inh: 96*; Calpain2 inh: -18; PMI act: 1; PMI act hi M6P: 1

Results for Cc1ccc(S(=O)(=O)N(C)C)cc1NC(=O)c1cccnc1Oc1ccccc1 ?
Calpain2 inh: -17

How did CCOC(=O)C1=C(c2ccccc2)Nc2ncnn2C1c1cc(OC)cc(OC)c1OC (centres undefined) do in these assays?
L major viab: 92*; Rad51 HR inh: -2; WT yeast gro inh: -16; Calpain2 inh: -3; PMI act: 1; PMI act hi M6P: 1

What do the screens show for `OCCNCc1cc(Br)ccc1OCc1ccccc1`?
L major viab: 4; Rad51 HR inh: -7; WT yeast gro inh: 3; Calpain2 inh: -4; PMI act: 1; PMI act hi M6P: 1

What do the screens show for `COc1ccc(CN2CCN(C(=O)c3ccco3)CC2)cc1OCc1ccccc1`?
L major viab: 87*; Rad51 HR inh: 14; WT yeast gro inh: 13; Calpain2 inh: 2; PMI act: 0.7; PMI act hi M6P: 1

What do the screens show for `Cc1nn(C)c(C)c1/C=C/C(=O)c1cccs1`?
L major viab: 72*; Rad51 HR inh: 0; WT yeast gro inh: 20; Calpain2 inh: -8

How did CCOC(=O)c1c(C)oc2c1c(CN1CCN(CCO)CC1)c(O)c1ccccc12 do in these assays?
L major viab: 9; Rad51 HR inh: -1; WT yeast gro inh: 59*; Calpain2 inh: -10; PMI act: 0.4; PMI act hi M6P: 0.2

Results for COc1ccc(CNC(=O)CSc2nc3ccc(N)cc3s2)cc1 ?
L major viab: 47; Rad51 HR inh: 6; WT yeast gro inh: -34; Calpain2 inh: -34; PMI act: 1; PMI act hi M6P: 0.7

Results for Cc1nn(Cc2ccc(Cl)cc2)c(C)c1NC(=O)C(c1ccccc1)c1ccccc1 ?
L major viab: 99*; Rad51 HR inh: 10; WT yeast gro inh: 31; Calpain2 inh: 18; PMI act: 0.9; PMI act hi M6P: 0.9

What do the screens show for `CN(C)c1ccc(O)c2c1CC1CC3[C@@H](N(C)C)C(=O)C(C(N)=O)=C(O)[C@]3(O)C(=O)C1=C2O` (some centres undefined)?
L major viab: 83*; Rad51 HR inh: -4; WT yeast gro inh: 60*; Calpain2 inh: -47; PMI act: 1.4; PMI act hi M6P: 1.1

What do the screens show for `COc1cccc(S(=O)(=O)Nc2ccc3sc(C)nc3c2)c1`?
L major viab: 0; Rad51 HR inh: 5; WT yeast gro inh: -8; Calpain2 inh: 17; PMI act: 1.1; PMI act hi M6P: 1.2
